ChEMBL document CHEMBL4304748, “Design, Synthesis, and Biological Evaluation of a New Series of Carvedilol Derivatives That Protect Sensory Hair Cells from Aminoglycoside-Induced Damage by Blocking the Mechanoelectrical Transducer Channel” (J Med Chem, 2019)
The source made the active and inactive calls. The calls are words filed in the database; no cut-off is given here.

What was measured:
[1] = Binding affinity to MET in CD-1 mouse cochlear outer hair cells measured at -84 mV membrane potential in presence of calcium by patch clamp assay
Mus musculus [2] = organism: Mus musculus; assay: Otoprotective activity against gentamicin-induced outer hair cell death in CD-1 mouse cochlea at 20 uM after 48 hrs by TRITC-phalloidin staining-based microscopic analysis relative to control; assay type: functional
In short: (§1)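 Mouse cochlear cultures coincubated for 48 h with 5 μM gentamicin plus compound (5, 10 or 20 μM). OHCs counted in a 300 μm long segment of the mid-basal cochlea. Counts compared with 0.5% DMSO control and with gentamicin + 0.5% DMSO cultures.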

Mus musculus [3] = organism: Mus musculus; assay: Inhibition of MET in CD-1 mouse cochlea outer hair cells assessed as reduction in MET currents at 10 uM measured at -160 mV to +80 mV membrane potential by patch clamp assay
In short: (§2)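 OHC MET currents recorded before and during exposure to 10 μM compound. Fractional block taken as the current during exposure relative to the control current at each membrane potential.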

[4] = Binding affinity to MET in CD-1 mouse cochlea outer hair cells measured at -104 mV membrane potential by patch clamp assay
In short: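 MET currents recorded from outer hair cells of mouse cochlear cultures before and during extracellular superfusion of compound at 1, 3 and 10 μM. Membrane potentials stepped from -164 to +96 mV. Currents normalized to the peak control current at +96 mV for each cell. Dose–response curves at each potential fitted with eq 1 to give KD and Hill coefficient.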

[5] = Cytotoxicity against CD-1 mouse cochlea assessed as induction of cell damage at 20 uM in presence of gentamicin after 48 hrs by confocal microscopic analysis; assay type: toxicity, tissue-based
In short: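 Mouse cochlear cultures exposed 48 h to 5 μM gentamicin plus 20 μM compound, with 0.5% DMSO and gentamicin-only controls. Hair cells and bundle morphology imaged, including confocal imaging of IHC stereociliary bundles. OHC survival counted in a 300 μm segment of the mid-basal region.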

Mus musculus [6] = organism: Mus musculus; assay: Inhibition of MET in CD-1 mouse cochlea outer hair cells assessed as blockade of MET currents at 10 uM measured at -164 mV membrane potential by patch clamp assay relative to control; in short: as §2
Mus musculus [7] = organism: Mus musculus; assay: Otoprotective activity against gentamicin-induced outer hair cell death in CD-1 mouse cochlea at 10 uM after 48 hrs by TRITC-phalloidin staining-based microscopic analysis relative to control; assay type: functional; in short: as §1

Row | Compound | Activity (Mus musculus [2]) | inhibition (Mus musculus [3]) | Activity [5] | other results
1 | CN[C@@H]1[C@H](O[C@H]2[C@H](O[C@@H]3[C@@H](O)[C@H](O)[C@@H](NC(=N)N)[C@H](O)[C@H]3NC(=N)N)O[C@@H](C)[C@]2(O)CO)O[C@@H](CO)[C@H](O)[C@H]1O | – | – | – | Kd [1]: 7 µM
2 | COc1ccc(CCN(C)CCCC(C#N)(c2ccc(OC)c(OC)c2)C(C)C)cc1OC (stereo not drawn) | inactive | – | – | –
3 | COc1ccccc1OCCNCCOc1ccccc1OC | inactive | inactive | – | –
4 | COc1cc2c3cc1Oc1cc(ccc1O)C[C@@H]1c4c(cc(OC)c(O)c4Oc4ccc(cc4)C[C@@H]3N(C)CC2)CC[N+]1(C)C [TUBOCURARINE] | – | – | – | Kd [4]: 2.2 µM
5 | Cn1cc(C(F)(F)F)nc1-c1ccc(OCC(O)CNCCOc2ccc(O)c(C(N)=O)c2)cc1 (stereo not drawn) | inactive | – | – | –
6 | COc1ccccc1OCCNCC(O)COc1ccccc1OC (stereo not drawn) | inactive | inactive | – | –
7 | OC(CNCCOc1ccccc1)COc1cccc2[nH]c3ccccc3c12 (stereo not drawn) | inactive | – | Toxic | inhibition (Mus musculus [6]): 50 to 60%
8 | COc1ccccc1N1CCN(CC(O)COc2cccc3ccccc23)CC1 (stereo not drawn) | Active | inactive | – | Activity (Mus musculus [7]): inactive
9 | COc1ccccc1OCCNCCCCOc1cccc2[nH]c3ccccc3c12 | inactive | – | Toxic | –
10 | OC(CNCCc1ccccc1)Cn1c2ccccc2c2ccccc21 (stereo not drawn) | inactive | – | Toxic | –
